Measurements: ChEMBL document CHEMBL1126713, “Nonpeptide angiotensin II receptor antagonists. 1. Synthesis and in vitro structure-activity relationships of 4-[[[(1H-pyrrol-1-ylacetyl)amino]phenyl]methyl]imidazole derivatives as angiotensin II receptor antagonists” (J Med Chem, 1993)

Key:
[1] = molecular target: T1, Type-1 angiotensin II receptor B (Rattus norvegicus, UniProt P29089); assay: Binding affinity against angiotensin II receptor type 1 (AT1) from rat liver.
T1 sequence (P29089 whole entry): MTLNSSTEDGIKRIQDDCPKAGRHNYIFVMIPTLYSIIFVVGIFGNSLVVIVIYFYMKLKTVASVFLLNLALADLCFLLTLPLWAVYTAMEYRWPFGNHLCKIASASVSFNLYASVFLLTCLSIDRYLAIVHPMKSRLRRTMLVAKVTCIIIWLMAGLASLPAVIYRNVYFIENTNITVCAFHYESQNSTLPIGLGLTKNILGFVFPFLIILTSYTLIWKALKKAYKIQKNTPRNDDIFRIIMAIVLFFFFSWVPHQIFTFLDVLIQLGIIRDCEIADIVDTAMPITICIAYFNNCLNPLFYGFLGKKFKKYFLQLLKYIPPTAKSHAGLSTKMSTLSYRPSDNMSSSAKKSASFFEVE
How it was run: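 Compounds were added from DMSO at 100× the final concentration. Samples were filtered on glass-fiber filters presoaked in Tris pH 7.7 with bacitracin and scintillation-counted. Nonspecific binding used 10 μM saralasin. IC50 came from nonlinear mass-action fits of five or six doses or more (mean ± SEM).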

[2] = molecular target: T2, Type-1 angiotensin II receptor B (Rattus norvegicus) (UniProt P29089); assay: Binding affinity against angiotensin II (AT1 receptor) from rat liver expressed as % inhibition at 10 e -7 M
T2 sequence (whole entry): T1 sequence (P29089 whole entry)

Oryctolagus cuniculus = species: Oryctolagus cuniculus; assay: Inhibition of Angiotensin II induced contraction of isolated rabbit aortic rings; assay type: functional; settings: Aorta
How it was run: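 Thoracic aortic rings, 4–5 mm, from New Zealand White rabbits (3–4 kg) were held in PSS at 37 °C under 95% O2/5% CO2, with isometric force recorded. Rings were equilibrated 1.5 h, primed with 122 mM KCl and given two 10^-8 M AII control contractions. Compound in DMSO was incubated 10 min before the AII concentration–response was repeated. IC50 is the concentration halving AII contraction relative to the averaged controls.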

With CCCCc1nc(Cl)c(CC(=O)O)n1Cc1ccc(NC(=O)[C@H](Cc2ccccc2)n2ccc(C(=O)OCC)c2C)cc1 the IC50 [1] was 140 nM.
For CCCCc1nc(Cl)c(CC(=O)O)n1Cc1ccc(NC(=O)CCc2ccccc2)cc1, the inhibition [2] was 7.8%.
CCCCc1nc(Cl)c(CC(=O)OC)n1Cc1ccc(NC(=O)[C@H](Cc2ccccc2)n2ccc(C(=O)OCC)c2)cc1 gave an inhibition [2] of 7.2%.
Compound CCCCc1nc(Cl)c(C(=O)OC)n1Cc1ccc(NC(=O)[C@H](Cc2cccs2)n2cccc2C(=O)OC)cc1 has an inhibition [2] of 11%.
CCCCc1nc(Cl)c(CO)n1Cc1ccc(NC(=O)[C@H](Cc2ccccc2)n2cccc2C(=O)O)cc1 gave an IC50 [1] of 180 nM and an IC50 (Oryctolagus cuniculus) of 17000 nM.
For CCCCc1nc(Cl)c(CO)n1Cc1ccc(NC(=O)C(C#N)Cc2ccccc2)cc1 (configuration not stated), the IC50 [1] was 2600 nM.
With CCCCc1nc(Cl)c(CC(=O)OC)n1Cc1ccc(NC(=O)[C@H](Cc2ccccc2)n2cccc2C(=O)OC)cc1 the IC50 [1] was 500 nM.
Compound CCCCc1nc(Cl)c(C(=O)O)n1Cc1ccc(NC(=O)[C@H](Cc2cccs2)n2cccc2C(=O)O)cc1 has an IC50 [1] of 180 nM.
With CCCCc1nc(Cl)c(C(=O)OC)n1Cc1ccc(NC(=O)[C@H](Cc2ccccc2)n2cccc2C(=O)OC)cc1 the inhibition [2] was 15%.
Work on CCCCc1ncc(C(=O)OC)n1Cc1ccc(NC(=O)[C@H](Cc2ccccc2)n2cccc2C(=O)OC)cc1 yielded an inhibition [2] of 33%.
Work on CCCCc1nc(Cl)c(CC(=O)OC)n1Cc1ccc(NC(=O)[C@H](Cc2ccccc2)n2ccc(C(=O)OCC)c2C)cc1 yielded an IC50 [1] of 1470 nM.
With CCCCc1nc(Cl)c(CC(=O)O)n1Cc1ccc(NC(=O)[C@H](Cc2ccccc2)n2ccc(C(=O)OCC)c2)cc1 the IC50 [1] was 240 nM and the IC50 (Oryctolagus cuniculus) was 14000 nM.
With CCCCc1nc(Cl)c(CO)n1Cc1ccc(NC(=O)[C@H](CCCC)n2cccc2C(=O)OC)cc1 the IC50 [1] was 590 nM.
With CCCCc1nc(Cl)c(CO)n1Cc1ccc(NC(=O)Cn2cccc2C(=O)OC)cc1 the IC50 [1] was 8370 nM.
For CCCCc1nc(Cl)c(C(=O)O)n1Cc1ccc(-c2ccccc2C(=O)O)cc1, the IC50 [1] was 92 nM.
Work on CCCCc1nc(Cl)c(CC(=O)OC)n1Cc1ccc(NC(=O)[C@H](Cc2cccs2)n2cccc2C(=O)OC)cc1 yielded an IC50 [1] of 800 nM.
Compound CCc1nc2c(C)cc(C)nc2n1Cc1ccc(NC(=O)[C@H](Cc2ccccc2)n2cccc2C(=O)OC)cc1 has an IC50 [1] of 330 nM.
CCCCc1nc(Cl)c(C(=O)O)n1Cc1ccc(NC(=O)[C@H](Cc2cccs2)n2cccc2)cc1 showed an IC50 [1] of 670 nM.
CCCCc1nc(Cl)c(CO)n1Cc1ccc(-c2ccccc2C(=O)O)cc1 was tested, and the IC50 [1] was 300 nM.
Compound CCCCc1nc(Cl)c(C(=O)O)n1Cc1ccc(NC(=O)[C@H](Cc2ccccc2)n2cccc2C(=O)O)cc1 has an IC50 [1] of 80 nM and an IC50 (Oryctolagus cuniculus) of 550 nM.
CCCCc1nc(Cl)c(CO)n1Cc1ccc(NC(=O)C(=O)c2ccccc2)cc1 was tested, and the IC50 [1] was 10900 nM.
CCCCc1nc(Cl)c(CC(=O)O)n1Cc1ccc(NC(=O)[C@H](Cc2ccccc2)n2cccc2)cc1 gave an IC50 [1] of 210 nM and an IC50 (Oryctolagus cuniculus) of 6300 nM.
In the case of CCCCc1nc(-n2cccc2)c(C(=O)OCC)n1Cc1ccc(NC(=O)[C@H](Cc2ccccc2)n2cccc2C(=O)O)cc1, the IC50 [1] is reported as 2500 nM.
CCc1nc2c(C)cc(C)nc2n1Cc1ccc(NC(=O)[C@H](Cc2ccccc2)n2cccc2C(=O)O)cc1 gave an IC50 [1] of 60 nM.
CCCCc1nc(Cl)c(CC(=O)O)n1Cc1ccc(NC(=O)[C@H](Cc2ccccc2)n2cccc2C)cc1 was tested, and the IC50 [1] was 140 nM and the IC50 (Oryctolagus cuniculus) was 6400 nM.
CCCCc1nc(Cl)c(CC(=O)O)n1Cc1ccc(NC(=O)[C@H](Cc2cccs2)n2cccc2C(=O)O)cc1 showed an IC50 [1] of 24 nM.
CCCCc1nc(Cl)c(CC(=O)OC)n1Cc1ccc(NC(=O)[C@H](Cc2ccccc2)n2cccc2C)cc1 was tested, and the inhibition [2] was 14.8%.
With CCCCc1nc(Cl)c(CCC(=O)OC)n1Cc1ccc(NC(=O)[C@H](Cc2ccccc2)n2cccc2C(=O)OC)cc1 the IC50 [1] was 210 nM.
Work on CCCCc1nc(Cl)c(CC(=O)O)n1Cc1ccc(NC(=O)[C@H](Cc2ccccc2)n2c(C)ccc2C)cc1 yielded an IC50 [1] of 370 nM.
With CCCCc1nc(Cl)c(CC(=O)O)n1Cc1ccc(NC(=O)[C@H](Cc2ccccc2)n2cccc2C(=O)O)cc1 the IC50 (Oryctolagus cuniculus) was 520 nM.
With CCCCc1nc(Cl)c(CO)n1Cc1ccc(NC(=O)C(Cc2ccccc2)c2nn[nH]n2)cc1 (configuration not stated) the IC50 [1] was 2600 nM.
Compound CCCCc1nc(Cl)c(CO)n1Cc1ccc(NC(=O)[C@H](Cc2ccccc2)n2cccc2)cc1 has an inhibition [2] of 8.1%.
CCCCc1nc(-n2cccc2)c(C(=O)O)n1Cc1ccc(NC(=O)[C@H](Cc2ccccc2)n2cccc2C(=O)O)cc1 showed an IC50 [1] of 340 nM.
CCCCc1nc(Cl)c(CCC(=O)O)n1Cc1ccc(NC(=O)[C@H](Cc2ccccc2)n2cccc2C(=O)O)cc1 was tested, and the IC50 [1] was 22 nM and the IC50 (Oryctolagus cuniculus) was 220 nM.
With CCCCc1nc(Cl)c(CO)n1Cc1ccc(NC(=O)[C@H](Cc2ccccc2)n2cccc2C(=O)OC)cc1 the IC50 [1] was 210 nM.
In the case of CCCCc1nc(Cl)c(CC(=O)O)n1Cc1ccc(NC(=O)[C@H](Cc2ccccc2)n2cc(C#N)c3ccccc32)cc1, the IC50 [1] is reported as 1290 nM.
CCCCc1nc2c(C)cccc2n1Cc1ccc(NC(=O)[C@H](Cc2ccccc2)n2cccc2C(=O)O)cc1 gave an IC50 [1] of 930 nM.
Work on CCCCc1ncc(C(=O)O)n1Cc1ccc(NC(=O)[C@H](Cc2ccccc2)n2cccc2C(=O)O)cc1 yielded an IC50 [1] of 20 nM and an IC50 (Oryctolagus cuniculus) of 110 nM.
Compound CCCCc1nc(Cl)c(C(=O)OC)n1Cc1ccc(NC(=O)[C@H](Cc2cccs2)n2cccc2)cc1 has an inhibition [2] of 2.5%.
Compound CCCCc1nc(Cl)c(CO)n1Cc1ccc(NC(=O)[C@H](c2ccccc2)n2cccc2C(=O)OC)cc1 has an IC50 [1] of 1120 nM.
